Measurements: ChEMBL document CHEMBL2321753, “Synthesis and biological evaluation of radioiodinated quinacrine-based derivatives for SPECT imaging of Aβ plaques” (Eur J Med Chem, 2013)

How the values were obtained:
Heart [1] = assay: Biodistribution in ddY mouse heart at 0.1 to 0.4 uCi, iv after 60 mins by gamma counting; type: ADME, organism-based; details: in vivo, 1 h
In short: (§1)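 [125I]ligand (0.1–0.4 µCi) in 100 µL PBS (pH 7.4) containing 30 µL DMSO, injected into the tail vein of ddY mice (5 weeks, 22–25 g). Mice sacrificed at 2, 10, 30 and 60 min. Organs removed, weighed and gamma-counted. Values are % injected dose per gram, except stomach as % dose per organ. Mean (SD) of 3–6 mice per time point.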

Pancreas [2] = assay: Biodistribution in ddY mouse pancreas at 0.1 to 0.4 uCi, iv after 60 mins by gamma counting; type: ADME, organism-based; details: in vivo, 1 h; in short: as §1
Stomach [3] = assay: Biodistribution in ddY mouse stomach assessed per organ at 0.1 to 0.4 uCi, iv after 60 mins by gamma counting; type: ADME, organism-based; details: in vivo, 1 h; in short: as §1
Lung [4] = assay: Biodistribution in ddY mouse lung at 0.1 to 0.4 uCi, iv after 60 mins by gamma counting; type: ADME, organism-based; details: in vivo, 1 h; in short: as §1
Spleen [5] = assay: Biodistribution in ddY mouse spleen at 0.1 to 0.4 uCi, iv after 60 mins by gamma counting; type: ADME, organism-based; details: in vivo, 1 h; in short: as §1
Intestine [6] = assay: Biodistribution in ddY mouse intestine at 0.1 to 0.4 uCi, iv after 60 mins by gamma counting; type: ADME, organism-based; details: in vivo, 1 h; in short: as §1
Kidney [7] = assay: Biodistribution in ddY mouse kidney at 0.1 to 0.4 uCi, iv after 60 mins by gamma counting; type: ADME, organism-based; details: in vivo, 1 h; in short: as §1
Liver [8] = assay: Biodistribution in ddY mouse liver at 0.1 to 0.4 uCi, iv after 60 mins by gamma counting; type: ADME, organism-based; details: in vivo, 1 h; in short: as §1
Brain [9] = assay: Biodistribution in ddY mouse brain at 0.1 to 0.4 uCi, iv after 60 mins by gamma counting; type: ADME, organism-based; details: in vivo, 1 h; in short: as §1
Blood [10] = assay: Biodistribution in ddY mouse blood at 0.1 to 0.4 uCi, iv after 60 mins by gamma counting; type: ADME, organism-based; details: in vivo, 1 h; in short: as §1
Heart [11] = assay: Biodistribution in ddY mouse heart at 0.1 to 0.4 uCi, iv after 30 mins by gamma counting; type: ADME, organism-based; details: in vivo, 0.5 h; in short: as §1
Pancreas [12] = assay: Biodistribution in ddY mouse pancreas at 0.1 to 0.4 uCi, iv after 30 mins by gamma counting; type: ADME, organism-based; details: in vivo, 0.5 h; in short: as §1
Stomach [13] = assay: Biodistribution in ddY mouse stomach assessed per organ at 0.1 to 0.4 uCi, iv after 30 mins by gamma counting; type: ADME, organism-based; details: in vivo, 0.5 h; in short: as §1
Lung [14] = assay: Biodistribution in ddY mouse lung at 0.1 to 0.4 uCi, iv after 30 mins by gamma counting; type: ADME, organism-based; details: in vivo, 0.5 h; in short: as §1
Spleen [15] = assay: Biodistribution in ddY mouse spleen at 0.1 to 0.4 uCi, iv after 30 mins by gamma counting; type: ADME, organism-based; details: in vivo, 0.5 h; in short: as §1
Intestine [16] = assay: Biodistribution in ddY mouse intestine at 0.1 to 0.4 uCi, iv after 30 mins by gamma counting; type: ADME, organism-based; details: in vivo, 0.5 h; in short: as §1
Kidney [17] = assay: Biodistribution in ddY mouse kidney at 0.1 to 0.4 uCi, iv after 30 mins by gamma counting; type: ADME, organism-based; details: in vivo, 0.5 h; in short: as §1
Liver [18] = assay: Biodistribution in ddY mouse liver at 0.1 to 0.4 uCi, iv after 30 mins by gamma counting; type: ADME, organism-based; details: in vivo, 0.5 h; in short: as §1
Brain [19] = assay: Biodistribution in ddY mouse brain at 0.1 to 0.4 uCi, iv after 30 mins by gamma counting; type: ADME, organism-based; details: in vivo, 0.5 h; in short: as §1
Blood [20] = assay: Biodistribution in ddY mouse blood at 0.1 to 0.4 uCi, iv after 30 mins by gamma counting; type: ADME, organism-based; details: in vivo, 0.5 h; in short: as §1
Heart [21] = assay: Biodistribution in ddY mouse heart at 0.1 to 0.4 uCi, iv after 10 mins by gamma counting; type: ADME, organism-based; details: in vivo; in short: as §1
Pancreas [22] = assay: Biodistribution in ddY mouse pancreas at 0.1 to 0.4 uCi, iv after 10 mins by gamma counting; type: ADME, organism-based; details: in vivo; in short: as §1
Stomach [23] = assay: Biodistribution in ddY mouse stomach assessed per organ at 0.1 to 0.4 uCi, iv after 10 mins by gamma counting; type: ADME, organism-based; details: in vivo; in short: as §1
Lung [24] = assay: Biodistribution in ddY mouse lung at 0.1 to 0.4 uCi, iv after 10 mins by gamma counting; type: ADME, organism-based; details: in vivo; in short: as §1
Spleen [25] = assay: Biodistribution in ddY mouse spleen at 0.1 to 0.4 uCi, iv after 10 mins by gamma counting; type: ADME, organism-based; details: in vivo; in short: as §1
Intestine [26] = assay: Biodistribution in ddY mouse intestine at 0.1 to 0.4 uCi, iv after 10 mins by gamma counting; type: ADME, organism-based; details: in vivo; in short: as §1
Liver [27] = assay: Biodistribution in ddY mouse liver at 0.1 to 0.4 uCi, iv after 10 mins by gamma counting; type: ADME, organism-based; details: in vivo; in short: as §1
Kidney [28] = assay: Biodistribution in ddY mouse kidney at 0.1 to 0.4 uCi, iv after 10 mins by gamma counting; type: ADME, organism-based; details: in vivo; in short: as §1
Brain [29] = assay: Biodistribution in ddY mouse brain at 0.1 to 0.4 uCi, iv after 10 mins by gamma counting; type: ADME, organism-based; details: in vivo; in short: as §1
Blood [30] = assay: Biodistribution in ddY mouse blood at 0.1 to 0.4 uCi, iv after 10 mins by gamma counting; type: ADME, organism-based; details: in vivo; in short: as §1
Pancreas [31] = assay: Biodistribution in ddY mouse pancreas at 0.1 to 0.4 uCi, iv after 2 mins by gamma counting; type: ADME, organism-based; details: in vivo; in short: as §1
Heart [32] = assay: Biodistribution in ddY mouse heart at 0.1 to 0.4 uCi, iv after 2 mins by gamma counting; type: ADME, organism-based; details: in vivo; in short: as §1
Stomach [33] = assay: Biodistribution in ddY mouse stomach assessed per organ at 0.1 to 0.4 uCi, iv after 2 mins by gamma counting; type: ADME, organism-based; details: in vivo; in short: as §1
Lung [34] = assay: Biodistribution in ddY mouse lung at 0.1 to 0.4 uCi, iv after 2 mins by gamma counting; type: ADME, organism-based; details: in vivo; in short: as §1
Intestine [35] = assay: Biodistribution in ddY mouse intestine at 0.1 to 0.4 uCi, iv after 2 mins by gamma counting; type: ADME, organism-based; details: in vivo; in short: as §1
Spleen [36] = assay: Biodistribution in ddY mouse spleen at 0.1 to 0.4 uCi, iv after 2 mins by gamma counting; type: ADME, organism-based; details: in vivo; in short: as §1
Kidney [37] = assay: Biodistribution in ddY mouse kidney at 0.1 to 0.4 uCi, iv after 2 mins by gamma counting; type: ADME, organism-based; details: in vivo; in short: as §1
Liver [38] = assay: Biodistribution in ddY mouse liver at 0.1 to 0.4 uCi, iv after 2 mins by gamma counting; type: ADME, organism-based; details: in vivo; in short: as §1
Blood [39] = assay: Biodistribution in ddY mouse blood at 0.1 to 0.4 uCi, iv after 2 mins by gamma counting; type: ADME, organism-based; details: in vivo; in short: as §1
Brain [40] = assay: Biodistribution in ddY mouse brain at 0.1 to 0.4 uCi, iv after 2 mins by gamma counting; type: ADME, organism-based; details: in vivo; in short: as §1
[41] = n-octanol-sodium phosphate buffer partition co-efficient, log D of the compound at pH 7.4 by shake flask method; type: physicochemical
In short: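 Shake-flask partition between n-octanol and sodium phosphate buffer, pH 7.4, shaken 10 min at room temperature, then centrifuged. Weighed 0.5 mL samples of each layer counted. log D from the ratio of cpm per gram of octanol to cpm per gram of buffer; n = 3.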

## COc1c2ccc([125I])cc2nc2ccc(N(C)C)cc12
Heart [1]
  Drug uptake: 2.38 % ID/g
Pancreas [2]
  Drug uptake: 1.14 % ID/g
Stomach [3]
  Drug uptake: 4.33 %ID
Lung [4]
  Drug uptake: 3.87 % ID/g
Spleen [5]
  Drug uptake: 2.43 % ID/g
Intestine [6]
  Drug uptake: 11.2 % ID/g
Kidney [7]
  Drug uptake: 4.81 % ID/g
Liver [8]
  Drug uptake: 10.79 % ID/g
Brain [9]
  Drug uptake: 0.71 % ID/g
Blood [10]
  Drug uptake: 5.17 % ID/g
Heart [11]
  Drug uptake: 4.09 % ID/g
Pancreas [12]
  Drug uptake: 2.29 % ID/g
Stomach [13]
  Drug uptake: 4.2 %ID
Lung [14]
  Drug uptake: 6.67 % ID/g
Spleen [15]
  Drug uptake: 5.4 % ID/g
Intestine [16]
  Drug uptake: 17.49 % ID/g
Kidney [17]
  Drug uptake: 10.72 % ID/g
Liver [18]
  Drug uptake: 18.54 % ID/g
Brain [19]
  Drug uptake: 1.6 % ID/g
Blood [20]
  Drug uptake: 6.52 % ID/g
Heart [21]
  Drug uptake: 3.78 % ID/g
Pancreas [22]
  Drug uptake: 2.47 % ID/g
Stomach [23]
  Drug uptake: 5.1 %ID
Lung [24]
  Drug uptake: 6.66 % ID/g
Spleen [25]
  Drug uptake: 4.07 % ID/g
Intestine [26]
  Drug uptake: 14.19 % ID/g
Liver [27]
  Drug uptake: 20.71 % ID/g
Kidney [28]
  Drug uptake: 8.99 % ID/g
Brain [29]
  Drug uptake: 1.96 % ID/g
Blood [30]
  Drug uptake: 7 % ID/g
Pancreas [31]
  Drug uptake: 4.11 % ID/g
Heart [32]
  Drug uptake: 5.83 % ID/g
Stomach [33]
  Drug uptake: 1.83 %ID
Lung [34]
  Drug uptake: 7.17 % ID/g
Intestine [35]
  Drug uptake: 1.86 % ID/g
Spleen [36]
  Drug uptake: 5.09 % ID/g
Kidney [37]
  Drug uptake: 10.94 % ID/g
Liver [38]
  Drug uptake: 20.78 % ID/g
Blood [39]
  Drug uptake: 8.34 % ID/g
Brain [40]
  Drug uptake: 2.09 % ID/g
[41]
  logD: 1.81
